Bioassay records from PubChem BioAssay.
WT yeast gro inh: growth inhibition of WT yeast, mitochondrial fusion screen. mitochondrial fusion phenotypic screen, WT strain. 190,000 tested, 2.1% active. inhibition, % at 10 µM; in the data active means inhibition above about 58%; tested in S. cerevisiae
MEKK2mut PB1 HTS: signal of MEK5 binding to mutant human MEKK2 PB1 domain | 290,000 tested, 0.35% active | bead flow cytometry, Alexa488-MEK5 binding to MEKK2 mutant | percent response, % at 10 µM; in the data active means percent response above about 24%, passing the limit was not always enough
MEKK2 WT-MEK5: raises or lowers MEK5 binding to wildtype human MEKK2 PB1 domain; binding response (% of control), % at 10 µM; 290,000 tested, 1.1% active; bead flow cytometry, Alexa488-MEK5 binding to MEKK2 WT; actives lie on both sides; Q9Y2U5; in the data active means binding response below about 67% or above about 130%
ABCB1 inh: human ABCB1 inhibition, ABCG2 as counter-screen; P08183; CCRF-Adr cells, JC-1 efflux, flow cytometry; inhibition, % at 6.6 µM; 190,000 tested, 0.067% active; AID 1326; in the data active means inhibition above about 40%;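 further: higher value means more JC-1 retained so stronger ABCB1 efflux block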
ABCG2 block: human ABCG2 inhibition, ABCB1 as counter-screen; Q9UNQ0; IgMXP3 cells, JC-1 efflux, flow cytometry; inhibition, % at 6.6 µM; 190,000 tested, 0.1% active; AID 1325;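 active means inhibition above 80%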
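System: two drug-resistant human cell lines, ABCG2 and ABCB1; controls: nicardipine high and DMSO low controls; times: 10 min exposure at 25 °C with rotation, no wash; detection: flow cytometry of retained JC-1 fluorescence; read-out basis: percent efflux inhibition, scaled nicardipine 100% to DMSO 0%; doses: one concentration, 6.6 µM final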
MEKK3 PB1 HTS: raises or lowers MEK5 binding to the human MEKK3 PB1 domain. Q99759. bead-based flow cytometry, Alexa488-MEK5 binding to MEKK3; actives lie on both sides; 0 = blocked by unlabeled MEK5, 100 = vehicle. binding response (% of control), % at 10 µM. 290,000 tested, 1.4% active. AID 1529;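 active means binding response more than 3 SD above or below the average of its plate-row segment, actives on both sides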;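 further: Alexa488 bead fluorescence after subtracting the streptavidin-only scavenger bead signal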
Target sequence (Q99759 whole entry, looked up, the tested form may be a part): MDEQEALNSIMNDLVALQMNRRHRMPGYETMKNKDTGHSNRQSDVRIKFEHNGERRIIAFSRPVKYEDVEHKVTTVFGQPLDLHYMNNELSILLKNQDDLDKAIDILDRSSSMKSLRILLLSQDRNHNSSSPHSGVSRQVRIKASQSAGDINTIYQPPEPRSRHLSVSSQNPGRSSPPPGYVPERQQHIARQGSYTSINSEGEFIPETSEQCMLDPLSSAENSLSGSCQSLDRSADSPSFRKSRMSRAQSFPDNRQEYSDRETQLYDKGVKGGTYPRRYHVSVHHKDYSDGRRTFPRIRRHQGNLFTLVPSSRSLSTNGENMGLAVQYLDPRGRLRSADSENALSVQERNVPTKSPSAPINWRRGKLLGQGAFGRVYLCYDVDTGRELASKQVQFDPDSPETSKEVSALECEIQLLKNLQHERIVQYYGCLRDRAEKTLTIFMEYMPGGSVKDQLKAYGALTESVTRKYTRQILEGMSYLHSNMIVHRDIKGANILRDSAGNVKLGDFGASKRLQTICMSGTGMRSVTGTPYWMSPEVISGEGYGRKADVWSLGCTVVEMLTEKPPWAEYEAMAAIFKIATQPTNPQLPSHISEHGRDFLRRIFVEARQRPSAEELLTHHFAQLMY
MEKK2wt confirm: raises or lowers MEK5 binding to wildtype human MEKK2, retest; shares compounds with MEKK3 PB1 HTS; bead flow cytometry, Alexa488-MEK5 binding to MEKK2 WT; actives lie on both sides; 5,900 tested, 2.4% active; AID 1892; binding response (% of control), % at 10 µM; in the data active means binding response below about 16% or above about 210%; inactive means in between
MEKK2mut-MEK5: signal of MEK5 binding to mutant human MEKK2, retest; shares compounds with MEKK3 PB1 HTS; bead flow cytometry, Alexa488-MEK5 binding to MEKK2 mutant; percent response, % at 10 µM; 5,900 tested, 2% active; in the data active means percent response mostly above about 71%, no sharp cut-off; inactive means mostly below about 38%;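 further: higher means compound restores mutant binding toward wildtype level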
MEKK3-MEK5 inh: confirmation of inhibitors of MEK5 binding to human MEKK3; shares compounds with MEKK3 PB1 HTS; bead flow cytometry, Alexa488-MEK5 binding to MEKK3; active compounds read low; binding response (% of control), % at 10 µM; 5,900 tested, 1.8% active; AID 1894;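 active means binding response below 72% of control, or above a set upper limit, though filed actives all read lower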;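 further: lower values mean stronger disruption of MEK5 binding to MEKK3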
Hits are given with their value; [ ] = remark or other dose. Sampled rows, rich in hits. Any-hit rate of the full collection: about 3.5%.

`COc1ccccc1C1CC(c2ccccc2)Nc2ncnn21` (stereo not drawn) gave WT yeast gro inh inactive, MEKK2mut PB1 HTS inactive, MEKK2 WT-MEK5 inactive, ABCB1 inh inactive, ABCG2 block inactive, MEKK3 PB1 HTS 80[inhibitor], MEKK2wt confirm inactive, MEKK2mut-MEK5 inactive and MEKK3-MEK5 inh inactive.
COC1CCN(Cc2cn(Cc3ccccc3)nc2-c2cc3ccccc3o2)CC1 was read as WT yeast gro inh inactive, MEKK2mut PB1 HTS inactive, MEKK2 WT-MEK5 140.0, ABCB1 inh inactive, ABCG2 block inactive, MEKK3 PB1 HTS inactive, MEKK2wt confirm inactive, MEKK2mut-MEK5 inactive and MEKK3-MEK5 inh inactive.
O=C(/C=C\c1cn(-c2ccccc2)nc1-c1ccccc1)Nc1nccs1 was read as WT yeast gro inh inactive, MEKK2mut PB1 HTS inactive, MEKK2 WT-MEK5 inactive, ABCB1 inh inactive, ABCG2 block inactive, MEKK3 PB1 HTS 140, MEKK2wt confirm inactive, MEKK2mut-MEK5 inactive and MEKK3-MEK5 inh inactive.
For C=CCN(CC(=O)Nc1c(C)cccc1CC)C(=O)SCCC the results were WT yeast gro inh inactive, MEKK2mut PB1 HTS inactive, MEKK2 WT-MEK5 inactive, ABCB1 inh inactive, ABCG2 block inactive, MEKK3 PB1 HTS 81[inhibitor], MEKK2wt confirm inactive, MEKK2mut-MEK5 inactive and MEKK3-MEK5 inh inactive.
For Cc1cc(C)cc(N(CC(=O)NCC2CCCO2)C(=O)CCC(=O)Nc2nccs2)c1 (stereo not drawn) the results were MEKK2mut PB1 HTS inactive, MEKK2 WT-MEK5 inactive and MEKK3 PB1 HTS inactive.
For CN(C)CCCN1c2ccccc2CCc2ccc(Cl)cc21 the results were WT yeast gro inh 62, MEKK2mut PB1 HTS inactive, MEKK2 WT-MEK5 148, ABCB1 inh inactive, ABCG2 block inactive, MEKK3 PB1 HTS inactive, MEKK2wt confirm inactive, MEKK2mut-MEK5 inactive and MEKK3-MEK5 inh inactive.
CCOC(=O)Cc1csc(NC(=O)COc2cc(C)cc(C)c2)n1 was read as WT yeast gro inh inactive, MEKK2mut PB1 HTS inactive, MEKK2 WT-MEK5 inactive, ABCB1 inh inactive, ABCG2 block inactive and MEKK3 PB1 HTS inactive.
`O=C(c1cccc(Cl)c1)N1CCCC(C(=O)N2CCN(c3ccccc3)CC2)C1` (stereo not drawn) gave MEKK2mut PB1 HTS inactive, MEKK2 WT-MEK5 inactive and MEKK3 PB1 HTS inactive.
`CCOC(=O)CNC(=O)CSc1nc(-c2ccc(C)cc2)ns1` gave WT yeast gro inh inactive, MEKK2mut PB1 HTS inactive, MEKK2 WT-MEK5 inactive, ABCB1 inh inactive, ABCG2 block inactive, MEKK3 PB1 HTS 129, MEKK2wt confirm inactive, MEKK2mut-MEK5 inactive and MEKK3-MEK5 inh inactive.
CCN(CC)CCn1c(SCC(=O)Nc2cccc(OC)c2)nc2c(sc3ccccc32)c1=O was read as WT yeast gro inh inactive, MEKK2mut PB1 HTS inactive, MEKK2 WT-MEK5 174.0, ABCB1 inh inactive, ABCG2 block inactive, MEKK3 PB1 HTS inactive, MEKK2wt confirm inactive, MEKK2mut-MEK5 inactive and MEKK3-MEK5 inh inactive.
Cc1oc(-c2ccccc2Cl)nc1CSc1nc2c(c(=O)[nH]1)CCC2 was read as WT yeast gro inh inactive, MEKK2mut PB1 HTS inactive, MEKK2 WT-MEK5 inactive, ABCB1 inh inactive, ABCG2 block inactive, MEKK3 PB1 HTS 75[inhibitor], MEKK2wt confirm inactive, MEKK2mut-MEK5 inactive and MEKK3-MEK5 inh inactive.
`COc1ccc(C2c3ccc(O)cc3Oc3ncn(CCN4CCOCC4)c(=N)c32)cc1` (stereo not drawn) gave MEKK2mut PB1 HTS inactive, MEKK2 WT-MEK5 inactive and MEKK3 PB1 HTS inactive.
`N#Cc1ccsc1NC(=O)CN1CCN(S(=O)(=O)c2ccccc2C(F)(F)F)CC1` gave WT yeast gro inh inactive, MEKK2mut PB1 HTS inactive, MEKK2 WT-MEK5 inactive, ABCB1 inh inactive, ABCG2 block inactive, MEKK3 PB1 HTS 55.0[inhibitor], MEKK2wt confirm inactive, MEKK2mut-MEK5 inactive and MEKK3-MEK5 inh inactive.
Cc1nnc(-n2ncc(C#N)c2N)c2nn(-c3cccc(Cl)c3)c(C)c12 was read as WT yeast gro inh inactive, MEKK2mut PB1 HTS inactive, MEKK2 WT-MEK5 inactive, ABCB1 inh inactive, ABCG2 block inactive and MEKK3 PB1 HTS inactive.
`COc1ccc(CN2CCNC(=O)C2CC(=O)NCc2cnn(C)c2)cc1OC` (stereo not drawn) gave WT yeast gro inh inactive, MEKK2mut PB1 HTS inactive, MEKK2 WT-MEK5 inactive, ABCB1 inh inactive, ABCG2 block inactive and MEKK3 PB1 HTS inactive.
Screening O=C(Nc1cccc(-c2cccc(Cl)c2)c1)C1CCN(Cc2ccon2)CC1 returned MEKK2mut PB1 HTS inactive, MEKK2 WT-MEK5 inactive and MEKK3 PB1 HTS inactive.
COC(=O)c1c(NC(=O)c2ccc(OC(C)C)cc2)sc2c1CC(C)(C)NC2(C)C was read as WT yeast gro inh inactive, MEKK2mut PB1 HTS inactive, MEKK2 WT-MEK5 173.0, ABCB1 inh inactive, ABCG2 block inactive, MEKK3 PB1 HTS inactive, MEKK2wt confirm inactive, MEKK2mut-MEK5 inactive and MEKK3-MEK5 inh inactive.
Screening COc1ccc(C2CC2C(C)=O)cc1 (stereo not drawn) returned WT yeast gro inh inactive, MEKK2mut PB1 HTS inactive, MEKK2 WT-MEK5 inactive, ABCB1 inh inactive, ABCG2 block inactive, MEKK3 PB1 HTS 134, MEKK2wt confirm inactive, MEKK2mut-MEK5 inactive and MEKK3-MEK5 inh inactive.
For COc1cc(C(=O)Nc2ccc(N3CCOCC3)cc2)ccc1OCc1c(C)noc1C the results were WT yeast gro inh inactive, MEKK2mut PB1 HTS inactive, MEKK2 WT-MEK5 inactive, ABCB1 inh inactive, ABCG2 block inactive and MEKK3 PB1 HTS inactive.
Screening Cc1cccc(C(=O)O)c1NC(=O)Cc1cccc2ccccc12 returned MEKK2mut PB1 HTS inactive, MEKK2 WT-MEK5 inactive and MEKK3 PB1 HTS inactive.
Screening Cc1nc(C)c(CCNC(=O)c2ccc(C(F)(F)F)cc2)s1 returned WT yeast gro inh inactive, MEKK2mut PB1 HTS inactive, MEKK2 WT-MEK5 inactive, ABCB1 inh inactive, ABCG2 block inactive, MEKK3 PB1 HTS 138.0, MEKK2wt confirm inactive, MEKK2mut-MEK5 inactive and MEKK3-MEK5 inh inactive.
CCn1c(/C=C/N(C(C)=O)c2ccccc2)[n+](CC)c2ccc(Cl)cc21 was read as WT yeast gro inh inactive, MEKK2mut PB1 HTS inactive, MEKK2 WT-MEK5 inactive, ABCB1 inh inactive, ABCG2 block inactive and MEKK3 PB1 HTS inactive.
O=C(N/N=C/c1cn(-c2cccs2)nc1-c1ccccc1)c1ccccc1Br was read as WT yeast gro inh inactive, MEKK2mut PB1 HTS inactive, MEKK2 WT-MEK5 inactive, ABCB1 inh inactive, ABCG2 block inactive and MEKK3 PB1 HTS inactive.
Screening O=C(NCCc1c[nH]c2ccccc12)c1cnccn1 returned WT yeast gro inh inactive, MEKK2mut PB1 HTS inactive, MEKK2 WT-MEK5 inactive, ABCB1 inh inactive, ABCG2 block inactive, MEKK3 PB1 HTS 74.0[inhibitor], MEKK2wt confirm inactive, MEKK2mut-MEK5 inactive and MEKK3-MEK5 inh inactive.
CCC(C)NC(=O)CN1C(=O)c2cccc3cccc1c23 (stereo not drawn) was read as MEKK2mut PB1 HTS inactive, MEKK2 WT-MEK5 inactive and MEKK3 PB1 HTS inactive.
